Test results published in ChEMBL document CHEMBL4373711, “Development of 3,5-Dinitrophenyl-Containing 1,2,4-Triazoles and Their Trifluoromethyl Analogues as Highly Efficient Antitubercular Agents Inhibiting Decaprenylphosphoryl-β-d-ribofuranose 2'-Oxidase” (J Med Chem, 2019).
Converted amounts (≈) assume the structure as drawn. The source made the active and inactive calls. No cut-off for these calls is given here.

Tests used:
[1] = tested on: Mycobacterium tuberculosis; experiment: Antimycobacterial activity against XDR Mycobacterium tuberculosis Praha 131 after 21 days; format: functional; settings: Praha 131, 504 h
Outline: (§1)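 M. tuberculosis strains (H37Rv and clinical MDR/XDR isolates) tested by microdilution in Šula's semisynthetic medium. Compounds were dissolved in DMSO and tested at 32 to 0.03 µM in twofold steps. Inoculum was a 1.0 McFarland suspension diluted 10-3. Plates were incubated at 37 °C and read at 14 and 21 days.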

[2] = tested on: Mycobacterium tuberculosis; experiment: Antimycobacterial activity against XDR Mycobacterium tuberculosis Praha 131 after 14 days; format: functional; settings: Praha 131, 336 h; outline: as §1
[3] = tested on: Mycobacterium kansasii; experiment: Antimycobacterial activity against Mycobacterium kansasii 6509/96 after 14 days; format: functional; settings: 6509/96, 336 h
Outline: (§2)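 Microdilution in Šula's semisynthetic medium; compounds in DMSO at 32–0.03 µM. Inoculum from 1.0 McFarland suspension diluted 10-4. […] Isoniazid and rifampicin as reference drugs.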

[4] = tested on: A-431; experiment: Cytotoxicity against human A431 cells assessed as reduction in cell viability after 48 hrs by CellTiter 96 aqueous one solution assay; format: cell-based; settings: A-431, 48 h
[5] = tested on: Mycobacterium avium; experiment: Antimycobacterial activity against Mycobacterium avium CNCTC My 330/88 after 14 days; format: functional; settings: CNCTC My 330/88, 336 h
Outline: (§3)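 M. avium was tested by microdilution in Šula's semisynthetic medium, with compounds dissolved in DMSO and serially diluted from 1000 down to 1. Inoculum was a 1.0 McFarland suspension diluted 10-5. Plates were incubated at 37 °C and read at 14 and 21 days. […] Isoniazid and rifampicin served as standards.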

[6] = tested on: Mycobacterium kansasii; experiment: Antimycobacterial activity against Mycobacterium kansasii 6509/96 after 7 days; format: functional; settings: 6509/96, 168 h; outline: as §2
[7] = Cytotoxicity against human A431 cells assessed as cell viability at 30 uM after 48 hrs by CellTiter 96 aqueous one solution assay relative to control; format: cell-based, A-431; settings: read-out: Activity
Outline: (§4)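 HepG2 (DMEM, 10% FBS, 1 mM pyruvate) or A431 (DMEM, 10% FBS) seeded 10,000 cells/well, 24 h at 37 °C, 5% CO2, then 30 µM compound for 48 h. MTS reagent 60 min, absorbance 490 nm, background subtracted; 0.1% DMSO vehicle = 100%, 10% SDS = 0% viability.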

[8] = tested on: Lichtheimia corymbifera; experiment: Antifungal activity against Lichtheimia corymbifera CCM 8077 at highest concentration measured after 24 to 48 hrs by alamar blue dye based broth microdilution assay; format: functional, organism-based
[9] = tested on: Staphylococcus aureus; experiment: Antibacterial activity against methicillin-resistant Staphylococcus aureus subsp. aureus ATCC 43300 CCM 4750 at highest concentration measured after 24 to 48 hrs by alamar blue dye based broth microdilution assay; format: functional, organism-based
[10] = Genotoxicity in Salmonella typhimurium TA100 at 30 uM in presence of rat liver S9 fraction by Ames test; format: toxicity, subcellular; settings: salmonella enterica subsp. enterica serovar typhimurium, s9, 30 µM
Outline: (§5)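 Microplate fluctuation Ames reverse-mutation test following kit instructions; TA98 detects frameshift and TA100 base-exchange mutations. Compound at 30 µM final with Aroclor-1254-induced rat liver S9 plus cofactors.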

[11] = tested on: Candida albicans; experiment: Antifungal activity against Candida albicans ATCC 24433 CCM 8320 at highest concentration measured after 24 to 48 hrs by alamar blue dye based broth microdilution assay; format: functional, organism-based
[12] = tested on: Aspergillus flavus; experiment: Antifungal activity against Aspergillus flavus CCM 8363 at highest concentration measured after 24 to 48 hrs by alamar blue dye based broth microdilution assay; format: functional, organism-based
[13] = tested on: Staphylococcus epidermidis; experiment: Antibacterial activity against Staphylococcus epidermidis at highest concentration measured after 24 to 48 hrs by alamar blue dye based broth microdilution assay; format: functional, organism-based
[14] = tested on: Pseudomonas aeruginosa; experiment: Antibacterial activity against Pseudomonas aeruginosa ATCC 27853 CCM 3955 at highest concentration measured after 24 to 48 hrs by alamar blue dye based broth microdilution assay; format: functional, organism-based
[15] = tested on: Staphylococcus aureus; experiment: Antibacterial activity against Staphylococcus aureus subsp. aureus ATCC 29213 CCM 4223 at highest concentration measured after 24 to 48 hrs by alamar blue dye based broth microdilution assay; format: functional, organism-based
[16] = tested on: Aspergillus fumigatus; experiment: Antifungal activity against Aspergillus fumigatus ATCC 204305 at highest concentration measured after 24 to 48 hrs by alamar blue dye based broth microdilution assay; format: functional, organism-based
[17] = tested on: Serratia marcescens; experiment: Antibacterial activity against Serratia marcescens at highest concentration measured after 24 to 48 hrs by alamar blue dye based broth microdilution assay; format: functional, organism-based
[18] = tested on: Enterococcus faecalis; experiment: Antibacterial activity against Enterococcus faecalis ATCC 29212 CCM 4224 at highest concentration measured after 24 to 48 hrs by alamar blue dye based broth microdilution assay; format: functional, organism-based
[19] = tested on: Mycobacterium tuberculosis; experiment: Antimycobacterial activity against Mycobacterium tuberculosis H37Rv CNCTC My 331/88 after 21 days; format: functional; settings: H37Rv CNCTC My 331/88, 504 h; outline: as §1
[20] = tested on: Mycobacterium avium; experiment: Antimycobacterial activity against Mycobacterium avium CNCTC My 330/88 after 21 days; format: functional; settings: CNCTC My 330/88, 504 h; outline: as §3
[21] = tested on: Mycobacterium kansasii; experiment: Antimycobacterial activity against Mycobacterium kansasii CNCTC My 235/80 after 14 days; format: functional; settings: CNCTC My 235/80, 336 h; outline: as §2
[22] = tested on: Mycobacterium tuberculosis; experiment: Antimycobacterial activity against Mycobacterium tuberculosis H37Rv CNCTC My 331/88 after 14 days; format: functional; settings: H37Rv CNCTC My 331/88, 336 h; outline: as §1
[23] = Genotoxicity in Salmonella typhimurium TA98 at 30 uM in presence of rat liver S9 fraction by Ames test; format: toxicity, subcellular; settings: salmonella enterica subsp. enterica serovar typhimurium, s9, 30 µM; outline: as §5
[24] = tested on: Mycobacterium kansasii; experiment: Antimycobacterial activity against Mycobacterium kansasii CNCTC My 235/80 after 7 days; format: functional; settings: CNCTC My 235/80, 168 h; outline: as §2
[25] = tested on: Candida tropicalis; experiment: Antifungal activity against Candida tropicalis ATCC 750 CCM 8264 at highest concentration measured after 24 to 48 hrs by alamar blue dye based broth microdilution assay; format: functional, organism-based
[26] = tested on: Mycobacterium kansasii; experiment: Antimycobacterial activity against Mycobacterium kansasii 6509/96 after 21 days; format: functional; settings: 6509/96, 504 h; outline: as §2
[27] = tested on: Escherichia coli; experiment: Antibacterial activity against Escherichia coli ATCC 25922 CCM 3954 at highest concentration measured after 24 to 48 hrs by alamar blue dye based broth microdilution assay; format: functional, organism-based
[28] = tested on: Mycobacterium kansasii; experiment: Antimycobacterial activity against Mycobacterium kansasii CNCTC My 235/80 after 21 days; format: functional; settings: CNCTC My 235/80, 504 h; outline: as §2
[29] = tested on: Trichophyton interdigitale; experiment: Antifungal activity against Trichophyton interdigitale ATCC 9533 CCM 8377 at highest concentration measured after 72 to 120 hrs by alamar blue dye based broth microdilution assay; format: functional
[30] = tested on: Klebsiella pneumoniae; experiment: Antibacterial activity against Klebsiella pneumoniae at highest concentration measured after 24 to 48 hrs by alamar blue dye based broth microdilution assay; format: functional, organism-based
[31] = tested on: Pichia kudriavzevii; experiment: Antifungal activity against Candida krusei ATCC 6258 CCM8271 at highest concentration measured after 24 to 48 hrs by alamar blue dye based broth microdilution assay; format: functional, organism-based
[32] = Cytotoxicity against human HepG2 cells assessed as cell viability at 30 uM after 48 hrs by CellTiter 96 aqueous one solution assay relative to control; format: cell-based; settings: read-out: Activity; outline: as §4
[33] = tested on: HepG2; experiment: Cytotoxicity against human HepG2 cells assessed as reduction in cell viability after 48 hrs by CellTiter 96 aqueous one solution assay; format: cell-based; settings: HepG2, 48 h
[34] = tested on: Candida parapsilosis; experiment: Antifungal activity against Candida parapsilosis ATCC 22019 CCM 8260 at highest concentration measured after 24 to 48 hrs by alamar blue dye based broth microdilution assay; format: functional, organism-based

O=[N+]([O-])c1cc(-c2nnc(SCc3ccc(Cl)c(Cl)c3)n2Cc2ccccc2)cc([N+](=O)[O-])c1
MIC99 [1]: 0.25 µM (≈ 0.129 µg/mL)
MIC99 [2]: 0.125 µM (≈ 0.0645 µg/mL)
MIC99 [3]: 0.125 µM (≈ 0.0645 µg/mL)
IC50 [4]: > 30 µM
MIC99 [5]: 62 µM (≈ 32 µg/mL)
MIC99 [6]: 0.06 µM (≈ 0.031 µg/mL)
viability at 48 h, 30 µM [7]: 97%
Activity [8]: inactive
Activity [9]: inactive
Activity [10]: Non-Toxic
Activity [11]: inactive
Activity [12]: inactive
Activity [13]: inactive
Activity [14]: inactive
Activity [15]: inactive
Activity [16]: inactive
Activity [17]: inactive
Activity [18]: inactive
MIC99 [19]: 0.25 µM (≈ 0.129 µg/mL)
MIC99 [20]: 62 µM (≈ 32 µg/mL)
MIC99 [21]: 0.25 µM (≈ 0.129 µg/mL)
MIC99 [22]: 0.25 µM (≈ 0.129 µg/mL)
Activity [23]: Toxic
MIC99 [24]: 0.25 µM (≈ 0.129 µg/mL)
Activity [25]: inactive
MIC99 [26]: 0.125 µM (≈ 0.0645 µg/mL)
Activity [27]: inactive
MIC99 [28]: 0.25 µM (≈ 0.129 µg/mL)
Activity [29]: inactive
Activity [30]: inactive
Activity [31]: inactive
viability at 48 h, 30 µM [32]: 103%
IC50 [33]: > 30 µM
Activity [34]: inactive

O=[N+]([O-])c1cc(-c2nnc(SCc3ccc(Cl)c(Cl)c3)n2Cc2ccccc2)cc(C(F)(F)F)c1
MIC99 [1]: 2 µM (≈ 1.08 µg/mL)
MIC99 [2]: 2 µM (≈ 1.08 µg/mL)
MIC99 [3]: 4 µM (≈ 2.16 µg/mL)
IC50 [4]: > 30 µM
MIC99 [5]: 250 µM (≈ 135 µg/mL)
MIC99 [6]: 4 µM (≈ 2.16 µg/mL)
viability at 48 h, 30 µM [7]: 80%
Activity [10]: Non-Toxic
MIC99 [19]: 2 µM (≈ 1.08 µg/mL)
MIC99 [20]: 250 µM (≈ 135 µg/mL)
MIC99 [21]: 4 µM (≈ 2.16 µg/mL)
MIC99 [22]: 2 µM (≈ 1.08 µg/mL)
Activity [23]: Non-Toxic
MIC99 [24]: 4 µM (≈ 2.16 µg/mL)
MIC99 [26]: 8 µM (≈ 4.31 µg/mL)
MIC99 [28]: 4 µM (≈ 2.16 µg/mL)
viability at 48 h, 30 µM [32]: 104%
IC50 [33]: > 30 µM

O=[N+]([O-])c1cc(CSc2nnc(-c3ccc(Br)cc3)n2Cc2ccccc2)cc([N+](=O)[O-])c1
MIC99 [1]: 4 µM (≈ 2.11 µg/mL)
MIC99 [2]: 4 µM (≈ 2.11 µg/mL)
MIC99 [3]: 4 µM (≈ 2.11 µg/mL)
IC50 [4]: > 30 µM
MIC99 [5]: 250 µM (≈ 132 µg/mL)
MIC99 [6]: 2 µM (≈ 1.05 µg/mL)
viability at 48 h, 30 µM [7]: 93%
Activity [8]: inactive
Activity [9]: inactive
Activity [11]: inactive
Activity [12]: inactive
Activity [13]: inactive
Activity [14]: inactive
Activity [15]: inactive
Activity [16]: inactive
Activity [17]: inactive
Activity [18]: inactive
MIC99 [19]: 4 µM (≈ 2.11 µg/mL)
MIC99 [20]: 250 µM (≈ 132 µg/mL)
MIC99 [21]: 2 µM (≈ 1.05 µg/mL)
MIC99 [22]: 2 µM (≈ 1.05 µg/mL)
MIC99 [24]: 1 µM (≈ 0.526 µg/mL)
Activity [25]: inactive
MIC99 [26]: 4 µM (≈ 2.11 µg/mL)
Activity [27]: inactive
MIC99 [28]: 4 µM (≈ 2.11 µg/mL)
Activity [29]: inactive
Activity [30]: inactive
Activity [31]: inactive
viability at 48 h, 30 µM [32]: 173%
IC50 [33]: > 30 µM
Activity [34]: inactive
